Type in all cases: functional
In assay [1] the test system is Enterococcus faecalis. In words: Antibacterial activity against Enterococcus faecalis ATCC 29212 assessed as zone of inhibition diameter at 1 mg/mL after 24 hrs by Kirby-Bauer disk diffusion assay. Put shortly: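 Inoculum grown in Mueller–Hinton broth ~24 h at 37 °C, 180 rpm, then plated on nutrient agar. Kirby–Bauer disk method: 10 µL of 1 mg/mL solution in DMSO applied to 6 mm sterile paper disk; vancomycin (1 mg/mL in water) positive control, DMSO negative control. Plates incubated 24 h at 37 °C; inhibition zone diameter measured.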
(In general: Agar diffusion results depend on both activity and mobility in agar.)

Assay [2] relates to Bacillus subtilis. In words: Antibacterial activity against Bacillus subtilis ATCC 6633 assessed as zone of inhibition diameter at 1 mg/mL after 24 hrs by Kirby-Bauer disk diffusion assay. Particulars: ATCC 6633, 24 h, read-out: IZ. In a few lines:
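Kirby–Bauer disk diffusion on nutrient agar, inoculum grown in Mueller–Hinton broth about 24 h at 37 °C, 180 rpm. 10 µL of 1 mg/mL compound in DMSO applied to 6 mm paper disks. Vancomycin (1 mg/mL in water) positive control, DMSO negative control. Plates incubated 24 h at 37 °C. Inhibition zone diameter measured.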

Assay [3] concerns Bacillus subtilis. In words: Antibacterial activity against Bacillus subtilis ATCC 6633 after 24 hrs visualized by MTT analyzed by broth microdilution assay. Particulars: ATCC 6633, 24 h. Background: Broth dilution looks for growth in wells or tubes with falling amounts of substance.
In assay [4] the test system is Enterococcus faecalis. In words: Antibacterial activity against Enterococcus faecalis ATCC 29212 after 24 hrs visualized by MTT analyzed by broth microdilution assay. Particulars: ATCC 29212, 24 h.
Assay [5] has as its system Mycolicibacterium smegmatis. In words: Antibacterial activity against Mycobacterium smegmatis ATCC 14468 after 48 hrs visualized by MTT […]. To be noted: ATCC 14468, 48 h.
Assay [6] deals with Mycolicibacterium smegmatis. In words: Antibacterial activity against Mycobacterium smegmatis ATCC 14468 assessed as zone of inhibition diameter at 1 mg/mL after 48 hrs by Kirby-Bauer disk diffusion assay. Particulars: ATCC 14468, 48 h, read-out: IZ. In a few lines:
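Kirby–Bauer disk diffusion on Middlebrook 7H10 agar with 0.5% glycerol and OADC. Inoculum grown in 7H9 with 0.2% glycerol and ADC about 24 h at 37 °C, 180 rpm. 10 µL of 1 mg/mL compound in DMSO applied to 6 mm disks. INH (1 mg/mL in DMSO) positive control, DMSO negative control. Plates incubated 48 h at 37 °C. Inhibition zone diameter measured.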

Four compounds from ChEMBL document CHEMBL1156724, “Synthesis of triazole-oxazolidinones via a one-pot reaction and evaluation of their antimicrobial activity” (2008) can be followed below.

≈ marks a conversion by molar mass, not a printed value. Calls of active or inactive are those of the source. The calls are words filed in the database; no cut-off is given here.

Take `CN[C@H](CC(C)C)C(=O)N[C@H]1C(=O)N[C@@H](CC(N)=O)C(=O)N[C@H]2C(=O)N[C@H]3C(=O)N[C@H](C(=O)N[C@H](C(=O)O)c4cc(O)cc(O)c4-c4cc3ccc4O)[C@H](O)c3ccc(c(Cl)c3)Oc3cc2cc(c3O[C@@H]2O[C@H](CO)[C@@H](O)[C@H](O)[C@H]2O[C@H]2C[C@](C)(N)[C@H](O)[C@H](C)O2)Oc2ccc(cc2Cl)[C@H]1O` [VANCOMYCIN]: the zone of inhibition at 1000 µg/mL came to 14 mm in the assay on Enterococcus faecalis [1] (ATCC 29212, 24 h, read-out: IZ) and 15 mm in the assay on Bacillus subtilis [2]. The MIC – broadly, the least concentration at which growth counts as inhibited – was 0.5 µg/mL (≈ 0.345 µM) in the assay with Bacillus subtilis [3] and 1 µg/mL (≈ 0.69 µM) in the assay on Enterococcus faecalis [4].
Take `NNC(=O)c1ccncc1` [ISONIAZID]: it took 4 µg/mL (≈ 29.2 µM) to inhibit growth in assay [5] (MIC). For the same compound, in assay [6], the zone of inhibition at 1000 µg/mL was 17 mm.
As for `CC(=O)c1ccc(N2CC(Cn3cc(CCO)nn3)OC2=O)cc1` (stereo not drawn), the figures for the MIC (in assay [5]; against Bacillus subtilis [3]; against Enterococcus faecalis [4]) were 16 µg/mL (≈ 48.4 µM), over 32 µg/mL and over 32 µg/mL, respectively. Further, the zone of inhibition at 1000 µg/mL in assay [6] came to 15 mm; in the assay with Bacillus subtilis [2] it was 17 mm. In addition, in the assay on Enterococcus faecalis [1], the outcome was inactive.
Regarding `CC(=O)c1ccc(N2CC(Cn3ccnn3)OC2=O)cc1` (stereo not drawn), the MIC in assay [5] turned out to be 1 µg/mL (≈ 3.49 µM); in the assay on Bacillus subtilis [3] it was 4 µg/mL (≈ 14 µM); against Enterococcus faecalis [4], 16 µg/mL (≈ 55.9 µM). The zone of inhibition at 1000 µg/mL in assay [6] amounted to 25 mm; with Bacillus subtilis [2], 26 mm. Besides, the result in the assay with Enterococcus faecalis [1] was inactive.
